# Screening results (PubChem BioAssay)
# The list is not random: actives were taken first. Their share in the collection is about 2.3%.
# LGR2 inh: inhibitors of bursicon-induced LGR2 CRE-luciferase signal, primary screen, cell-based, HEK293, CRE-luciferase reporter, bursicon stimulation | AID 720647, 2013 | 380,000 compounds, 0.35% hits | Drosophila bursicon receptor LGR2 (rickets) | bursicon-stimulated, 4 h | inhibition, % at 9.99 µM;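 active means drop in luminescence signal, shown as inhibition above about 50% in the replicate tests, limit read from the data, passing the limit was not always enough; inconclusive means probably only some replicates passing the limit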;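 further: agonist challenge used bursicon conditioned medium at about half maximal strength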
# TROY signal inh: inhibitors of TROY-driven NF-kB signaling, primary screen, Q293 LMP1-TROYcd cells, NF-kB luciferase, uHTS; 360,000 compounds, 0.98% hits; Q293 LMP1-TROYcd NF-kB luciferase reporter, 4 h; AID 1347056, 2019; inhibition, % at 10 µM;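 active means compounds whose plate-normalised and pattern-corrected inhibition of the luciferase reporter signal at the single screening dose is 50% or more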
# FN deposition inh: inhibitors of fibronectin matrix deposition, primary screen, AH1F cells, Alexa488-fibronectin fluorescence, plate reader | inhibition, % at 12.6 µM | 350,000 compounds, 0.086% hits | AH1F fibroblasts, overnight;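 active means mean inhibition across replicates of 30% or more, regardless of how many single replicates reach that level; inconclusive means mean under 30% yet at least half of replicates reach 30%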
#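 Measured by – fluorescence 485/525 nm · System – AH1F fibroblast monolayer, labelled fibronectin deposition · Amount – 10000 cells per well · Buffer or medium – serum-reduced DMEM (2% serum) · Doses – single dose, pinned · Also added – fluorescent fibronectin at 24 nM final · Schedule – 1 h cell attachment, overnight exposure to compound and label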
# TWEAK Fn14 block: inhibitors of TWEAK-Fn14 signaling, primary screen, luciferase reporter cells, uHTS; 360,000 compounds, 2% hits; inhibition, % at 10 µM; TWEAK-stimulated Fn14 reporter cells, luciferase luminescence, 8 h; AID 1159606, 2016; in the data active means inhibition above about 50%
# EWS-Fli inh: EWS/Fli-driven NR0B1 reporter inhibitors, primary screen, A673 cells, NR0B1 luciferase, luminescence, MLPCN library | viability-normalised | inhibition, % at 12.6 µM | 350,000 compounds, 0.67% hits;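 active means mean inhibition of at least 50% after viability correction, with every replicate also passing that limit; inconclusive means mean reaches 50% but only one of two replicates passes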;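 further: firefly luciferase signal divided by Alamar Blue viability fluorescence both relative to DMSO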
# XiGFP reactiv: activators of inactive X chromosome reactivation, primary screen, imaging, XiGFP fibroblasts, GFP high-content imaging, set 2. 360,000 compounds, 0.055% hits. activation, % at 7.58 µM. XiGFP mouse fibroblasts, % GFP-positive cells imaging, 3 d; cells co-treated with 5-aza-dC sensitizer; scaled so ellipticine positive control = 100%. AID 743238, 2013;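 active means mean normalized replicate activation at least 10% and every replicate at or above 10%; inconclusive means only one of the two criteria met; inactive means mean below 10% and not all replicates reach 10%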
#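 Material: SV40-immortalized XiGFP fibroblast cells, line 68-5-11 | Buffer or medium: DMEM containing 5-aza-dC | Dosing: One concentration, pinned | Times: 3 d treatment, 15 min room-temperature fixation | Controls: Ellipticine 6 µM positive control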
# A number is an active result; n = inactive; u = inconclusive; x = not tested or not shown.
SMILES,LGR2 inh,TROY signal inh,FN deposition inh,TWEAK Fn14 block,EWS-Fli inh,XiGFP reactiv
Cc1ccccc1N(CC(=O)NCc1ccc2c(c1)OCO2)C(=O)C1CSC(=O)C1 (stereo unspecified),n,n,n,50,n,n
O=C(Nc1ccc2c(c1)OCO2)C1CC(=O)N(c2ccc3c(c2)OCCO3)C1 (stereo unspecified),n,n,n,n,n,n
O=C(NCCNC(=O)c1ccco1)c1cccc(F)c1,x,51.7,n,n,x,x
Cc1ccc(-c2nc(NC(=O)CSc3nnc4scc(-c5ccccc5)n34)ns2)cc1,n,52,n,n,n,n
O=C1N(Cc2ccccc2)Cc2ccccc2[C@@H]2OC(c3ccc(OCCCO)cc3)=N[C@]12Cc1ccccc1,x,x,x,x,n,x
O=C(CN1C(=O)COc2ccccc21)N(Cc1cccnc1)Cc1cccc(F)c1,n,n,n,68,x,x
COc1ccc(NC(=S)Nc2cccc3ccccc23)cc1OC,n,n,n,94.5,n,n
O=C(N/N=C\c1cc(Br)cs1)c1ccncc1,n,n,n,n,n,n
O=c1[nH]c(=O)n(C2OC(CO)C(O)C(O)C2O)cc1F (stereo unspecified),x,x,x,x,n,x
CN(C)c1ccc(-c2nc3ccccn3c2/N=C/c2ccc(Br)cc2)cc1,u,n,n,65.4,n,n
Cc1ccc(-c2nc(C(Cl)Cl)c3ccccc3n2)cc1,n,n,n,n,58.9,n
CN(C)S(=O)(=O)c1cccc(NC(=O)COC(=O)c2ccc3ccccc3n2)c1,n,n,n,n,n,n
O=C(Nc1cccc(Cl)c1)c1cccc(Oc2ccc([N+](=O)[O-])cc2Cl)c1,n,n,n,82,n,n
CO[C@@H]1CN(C)C(=O)c2ccc(NC(C)=O)cc2OC[C@@H](C)N(C(=O)C2CCC2)C[C@@H]1C,n,x,n,x,n,n
Cc1c2cc(O)c(=O)cc-2oc2cc(O)c(O)cc12,n,n,x,86,n,x
CN1CCN(C(=O)C[C@@H]2C[C@H]3c4cc(NC(=O)Nc5ccc(C(F)(F)F)cc5)ccc4O[C@H]3[C@@H](CO)O2)CC1,n,x,n,x,n,n
CN(C)c1ccc(NC(=O)C2C3C=CC(C3)C2C(=O)O)cc1 (stereo unspecified),n,n,n,n,n,n
CCn1c(NC(C)=O)nc2ccccc21,x,n,x,n,x,x
CO[C@@H]1CN(C)C(=O)c2cc(NC(C)=O)ccc2OC[C@@H](C)N(C(=O)C2CCC2)C[C@H]1C,n,x,n,x,n,n
COCCN1C(=O)/C(=C/c2ccc(Oc3ccc([N+](=O)[O-])cn3)c(OC)c2)SC1=Nc1ccccc1,x,n,n,n,x,x
CCOC(=O)c1c(-c2ccccc2Cl)csc1NC(=O)CSc1nc(C)cc(=O)[nH]1,n,59,n,n,n,n
CCOC(=O)c1ccc(NC(=S)Nc2ccccc2)cc1,n,n,n,n,n,n
C[C@H]1CN([C@@H](C)CO)C(=O)Cc2cc(NC(=O)Nc3ccc4c(c3)OCO4)ccc2O[C@H]1CN(C)C(=O)NC1CCCCC1,n,x,x,x,n,n
C[C@H]1CN([C@@H](C)CO)C(=O)c2cccc(NS(=O)(=O)c3cn(C)cn3)c2O[C@@H]1CN(C)C,n,x,n,x,n,n
O=C1C(=C(c2ccccc2)N2CCOCC2)Cc2ccccc21,107,n,x,97,60,n
N#Cc1nc(Nc2cc(F)cc(F)c2)c2ncn(CC(F)F)c2n1,n,n,n,n,n,n
COc1ccc2nc(NC(=O)CSc3nc(SC)ns3)sc2c1,n,n,x,53,n,n
